Data published in ChEMBL document CHEMBL3526043, “Application of quantitative NMR in pharmacological evaluation of biologically generated metabolites: implications in drug discovery” (Drug Metab Dispos, 2011).

Tests used:
[1] = biological target: Phosphatidylinositol 4,5-bisphosphate 3-kinase catalytic subunit gamma isoform (Homo sapiens) (UniProt P48736); assay: Binding affinity to PI3K-gamma (unknown origin) by fluorescence polarization assay
[2] = AUC (0 to infinity) in Sprague-Dawley rat at 2 mg/kg, iv administered as bolus dose; assay type: ADME, organism-based; parameters: time infinity, dose 2 mg/kg, route intravenous; conditions: plasma
Summary of the method: (§1)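 Male Sprague-Dawley rats (n=3 per group), jugular/femoral cannulated, fed. Single IV bolus of 2 mg/kg in 5% dextrose/0.5% lactic acid, pH 3.5, at 1 mL/kg. Jugular blood sampled 0–1440 min into EDTA. Plasma measured by LC/MS/MS (LOQ 1 ng/mL, BLQ set to zero). Non-compartmental analysis with linear trapezoidal AUC; CL = Dose/AUC0-∞, Vdss = MRT·CL, t1/2 = 0.693/λ.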

[3] = system: Rattus norvegicus; assay: Drug level in Sprague-Dawley rat at 2 mg/kg, iv; conditions: in vivo
[4] = Retention time of the compound by HPLC analysis; assay type: physicochemical
[5] = Systemic clearance in Sprague-Dawley rat at 2 mg/kg, iv administered as bolus dose; assay type: ADME, organism-based; parameters: dose 2 mg/kg, route intravenous; conditions: in vivo; summary of the method: as §1
[6] = Elimination half life in Sprague-Dawley rat at 2 mg/kg, iv administered as bolus dose; assay type: ADME, organism-based; parameters: dose 2 mg/kg, route intravenous; conditions: in vivo, read-out: beta t1/2 (converted); summary of the method: as §1
[7] = Volume of distribution at steady state in Sprague-Dawley rat at 2 mg/kg, iv administered as bolus dose; assay type: ADME, organism-based; parameters: dose 2 mg/kg, route intravenous; conditions: in vivo, read-out: Vdss; summary of the method: as §1
[8] = system: Liver microsome; assay: Drug metabolism in Sprague-Dawley rat liver microsomes assessed as hydroxylated product formation after 60 mins by LC-MS analysis; assay type: ADME; conditions: 1 h
Summary of the method: (§2)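 Single enantiomers incubated with male rat, cynomolgus monkey or human liver microsomes (1 mg/mL) plus cytosol (2 mg/mL). Cofactors: NADPH 5 mM, MgCl2 8 mM, GSH 2 mM and UDPGA 2 mM, in 0.1 M phosphate, pH 7.4, at 37 °C for 60 min. Precipitated with 2% formic acid in acetonitrile, dried, reconstituted, and analysed by LC/MS (C18, 10–40% acetonitrile/5 mM ammonium acetate).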

[9] = system: Liver microsome; assay: Drug level in human liver microsomes treated with 1-(4-(4-(3-oxa-8-azabicyclo[3.2.1]octan-8-yl)-6-morpholino-1,3,5-triazin-2-yl)phenyl)-3-(pyridin-4-yl)urea at 0.02 mM after 60 mins by 1H-13C-HSQC spectra analysis; assay type: ADME; conditions: 20 µM
Summary of the method: (§3)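 Human liver microsomes at 1 mg/mL protein with substrate at 0.02 mM, 5 mM NADPH and 8 mM MgCl2 in 0.1 M potassium phosphate, pH 7.4. Incubated at 37 °C for 60 min. Stopped with 2% formic acid in acetonitrile and centrifuged. Metabolite isolated by semi-preparative C18 HPLC, then characterised by LC/MS (C18, acetonitrile/5 mM ammonium acetate gradient) and NMR.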

[10] = system: Liver microsome; assay: Drug metabolism in human liver microsomes assessed as hydroxylated product formation after 60 mins by LC-MS analysis; assay type: ADME; conditions: 1 h; summary of the method: as §2
[11] = biological target: Phosphatidylinositol 4,5-bisphosphate 3-kinase catalytic subunit alpha isoform (Homo sapiens) (UniProt P42336); assay: Binding affinity to PI3K-alpha (unknown origin) by fluorescence polarization assay
Phosphatidylinositol 4,5-bisphosphate 3-kinase catalytic subunit alpha isoform (Homo sapiens), sequence (P42336 whole entry, canonical isoform): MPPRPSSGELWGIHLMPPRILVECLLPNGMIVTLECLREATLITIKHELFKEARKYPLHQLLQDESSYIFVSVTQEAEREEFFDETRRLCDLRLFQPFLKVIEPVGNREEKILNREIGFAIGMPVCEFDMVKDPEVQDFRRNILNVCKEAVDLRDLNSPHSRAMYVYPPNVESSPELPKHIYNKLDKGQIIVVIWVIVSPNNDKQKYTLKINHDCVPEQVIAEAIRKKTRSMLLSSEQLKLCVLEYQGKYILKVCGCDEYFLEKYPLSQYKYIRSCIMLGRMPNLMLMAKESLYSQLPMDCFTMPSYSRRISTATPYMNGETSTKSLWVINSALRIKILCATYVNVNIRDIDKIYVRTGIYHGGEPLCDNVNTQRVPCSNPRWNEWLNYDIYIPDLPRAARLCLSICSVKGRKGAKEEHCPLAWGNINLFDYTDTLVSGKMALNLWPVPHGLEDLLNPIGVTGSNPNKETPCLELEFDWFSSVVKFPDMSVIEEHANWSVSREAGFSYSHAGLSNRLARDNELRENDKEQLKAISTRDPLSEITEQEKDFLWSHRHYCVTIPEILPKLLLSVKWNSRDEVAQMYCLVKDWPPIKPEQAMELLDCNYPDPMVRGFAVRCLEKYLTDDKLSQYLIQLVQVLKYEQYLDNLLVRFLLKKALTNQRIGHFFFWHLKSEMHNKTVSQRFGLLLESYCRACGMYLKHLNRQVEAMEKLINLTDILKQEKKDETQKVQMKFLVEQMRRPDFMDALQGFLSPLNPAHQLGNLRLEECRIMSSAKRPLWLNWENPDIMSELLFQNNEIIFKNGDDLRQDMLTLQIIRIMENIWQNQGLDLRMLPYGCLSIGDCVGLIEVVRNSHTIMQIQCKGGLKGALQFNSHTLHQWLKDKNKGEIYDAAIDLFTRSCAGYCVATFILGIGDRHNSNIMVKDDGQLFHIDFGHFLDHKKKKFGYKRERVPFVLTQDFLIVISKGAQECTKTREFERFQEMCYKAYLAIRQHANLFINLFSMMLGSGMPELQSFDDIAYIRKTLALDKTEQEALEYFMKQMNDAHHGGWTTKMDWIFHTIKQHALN

[12] = Drug metabolism in cynomolgus monkey liver microsomes assessed as hydroxylated product formation after 60 mins by LC-MS analysis; assay type: ADME, Macaca fascicularis; conditions: 1 h; summary of the method: as §2
[13] = system: Liver microsome; assay: Drug metabolism in human liver microsomes assessed as (rac)-1-(4-(4-(6-hydroxy-3-oxa-8-azabicyclo[3.2.1]octan-8-yl)-6-morpholino-1,3,5-triazin-2-yl)phenyl)-3-(pyridin-4-yl)urea formation at 0.02 mM after 60 mins by LC-MS analysis; assay type: ADME; conditions: 1 h, 20 µM
Summary of the method: (§4)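 Parent at 0.02 mM was incubated with human liver microsomes (1 mg/mL protein) in 0.1 M potassium phosphate pH 7.4 with 5 mM NADPH and 8 mM MgCl₂, at 37 °C for 60 min. Reactions were quenched with 2% formic acid in acetonitrile and the metabolite isolated by semi-preparative C18 HPLC. Identity was checked by LC/MS on C18 with an acetonitrile/5 mM ammonium acetate gradient.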

[14] = system: Liver microsome; assay: Drug metabolism in human liver microsomes assessed as (1R,5R,6R)-1-(4-(4-(6-hydroxy-3-oxa-8-azabicyclo[3.2.1]octan-8-yl)-6-morpholino-1,3,5-triazin-2-yl)phenyl)-3-(pyridin-4-yl)urea formation at 0.02 mM after 60 mins by 1H-13C-HSQC spectra analysis; assay type: ADME; conditions: 20 µM; summary of the method: as §4
[15] = biological target: Serine/threonine-protein kinase mTOR (Homo sapiens) (UniProt P42345); assay: Binding affinity to mTOR (unknown origin) by DELFIA
[16] = system: Liver microsome; assay: Drug metabolism in human liver microsomes assessed as (1R,5R,6R)-1-(4-(4-(6-hydroxy-3-oxa-8-azabicyclo[3.2.1]octan-8-yl)-6-morpholino-1,3,5-triazin-2-yl)phenyl)-3-(pyridin-4-yl)urea formation at 0.02 mM after 60 mins by 1H-13C-HSQC spectra analysis; conditions: 20 µM
[17] = Drug metabolism in cynomolgus monkey liver microsomes assessed as (rac)-1-(4-(4-(6-hydroxy-3-oxa-8-azabicyclo[3.2.1]octan-8-yl)-6-morpholino-1,3,5-triazin-2-yl)phenyl)-3-(pyridin-4-yl)urea formation at 0.02 mM after 60 mins by LC-MS analysis; assay type: ADME, Macaca fascicularis; conditions: 1 h, 20 µM
[18] = system: Liver microsome; assay: Drug level in human liver microsomes treated with 1-(4-(4-(3-oxa-8-azabicyclo[3.2.1]octan-8-yl)-6-morpholino-1,3,5-triazin-2-yl)phenyl)-3-(pyridin-4-yl)urea at 0.02 mM after 60 mins by LC-MS analysis; assay type: ADME; conditions: 1 h, 20 µM; summary of the method: as §3
[19] = system: Liver microsome; assay: Drug level in human liver microsomes treated with 1-(4-(4-(3-oxa-8-azabicyclo[3.2.1]octan-8-yl)-6-morpholino-1,3,5-triazin-2-yl)phenyl)-3-(pyridin-4-yl)urea by NMR analysis; assay type: ADME
Summary of the method: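 Metabolite isolated from the human liver microsome incubation and quantified by 1H NMR. A calibration curve was built from parent-compound spectra at 5 concentrations, using the averaged integration of aromatic protons (δ 8.37, 8.30, 7.55, 7.44). Metabolite concentration was read from that curve; spectra were referenced to residual solvent.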

[20] = Drug level in cynomolgus monkey liver microsomes treated with 1-(4-(4-(3-oxa-8-azabicyclo[3.2.1]octan-8-yl)-6-morpholino-1,3,5-triazin-2-yl)phenyl)-3-(pyridin-4-yl)urea at 0.02 mM after 60 mins by LC-MS analysis; assay type: ADME, Macaca fascicularis; conditions: 1 h, 20 µM

Phosphatidylinositol 4,5-bisphosphate 3-kinase catalytic subunit gamma isoform (Homo sapiens), sequence (P48736 whole entry, looked up, canonical isoform): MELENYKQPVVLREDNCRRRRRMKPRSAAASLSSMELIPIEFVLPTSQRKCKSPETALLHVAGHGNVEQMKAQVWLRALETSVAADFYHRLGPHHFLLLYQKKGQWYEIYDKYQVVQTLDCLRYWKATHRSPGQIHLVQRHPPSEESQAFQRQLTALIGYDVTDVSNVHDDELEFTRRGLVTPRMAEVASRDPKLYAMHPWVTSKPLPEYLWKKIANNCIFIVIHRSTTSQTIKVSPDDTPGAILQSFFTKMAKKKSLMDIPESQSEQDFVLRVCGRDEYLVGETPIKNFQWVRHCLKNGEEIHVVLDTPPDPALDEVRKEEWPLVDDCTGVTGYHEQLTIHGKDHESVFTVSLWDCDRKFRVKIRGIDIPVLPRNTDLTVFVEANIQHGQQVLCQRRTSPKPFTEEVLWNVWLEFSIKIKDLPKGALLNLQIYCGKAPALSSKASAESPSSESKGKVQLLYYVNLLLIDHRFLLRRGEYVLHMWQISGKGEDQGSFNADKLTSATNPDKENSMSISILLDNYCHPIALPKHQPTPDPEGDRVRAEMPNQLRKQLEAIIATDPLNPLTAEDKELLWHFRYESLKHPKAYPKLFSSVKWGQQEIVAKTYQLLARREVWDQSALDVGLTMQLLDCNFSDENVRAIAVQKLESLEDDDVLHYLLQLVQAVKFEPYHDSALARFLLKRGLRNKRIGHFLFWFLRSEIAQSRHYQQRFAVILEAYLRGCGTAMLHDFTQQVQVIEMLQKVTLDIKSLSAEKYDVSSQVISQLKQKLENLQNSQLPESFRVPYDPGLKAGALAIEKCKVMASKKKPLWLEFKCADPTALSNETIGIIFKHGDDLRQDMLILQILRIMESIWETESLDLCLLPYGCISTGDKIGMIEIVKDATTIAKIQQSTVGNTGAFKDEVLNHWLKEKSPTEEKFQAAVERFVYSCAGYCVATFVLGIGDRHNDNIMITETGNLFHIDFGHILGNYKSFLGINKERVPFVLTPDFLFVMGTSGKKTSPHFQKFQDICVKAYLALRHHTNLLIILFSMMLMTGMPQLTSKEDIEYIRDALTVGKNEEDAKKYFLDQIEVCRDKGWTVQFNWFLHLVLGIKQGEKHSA

SMILES: O=C(Nc1ccncc1)Nc1ccc(-c2nc(N3CCOCC3)nc(N3[C@H]4COC[C@@H]3[C@H](O)C4)n2)cc1
- Activity [1]: 50 nM
- AUC(0-inf) [2]: 315 ng·h/mL
- Drug uptake [3]: metabolite_not_detected
- Retention_time [4]: 10.2 min
- clearance [5]: 107 mL/min/kg
- half-life [6]: 42 min
- Vd [7]: 1.5 L/kg
- Stability [8]: Stable
- Drug metabolism [9]: metabolite_detected
- Drug metabolism [10]: metabolite_not_detected
- Activity [11]: 4 nM
- Drug metabolism [12]: metabolite_not_detected

SMILES: O=C(Nc1ccncc1)Nc1ccc(-c2nc(N3CCOCC3)nc(N3C4CCC3COC4)n2)cc1 [PKI-179]
- Activity [1]: 51 nM
- AUC(0-inf) [2]: 867 ng·h/mL
- Drug metabolism [13]: metabolite_detected
- Drug uptake [3]: metabolite_not_detected
- clearance [5]: 38.3 mL/min/kg
- half-life [6]: 54 min
- Drug metabolism [14]: metabolite_detected
- Vd [7]: 2.4 L/kg
- Activity [15]: 0.5 nM
- Activity [11]: 8 nM
- Drug metabolism [16]: metabolite_detected
- Drug metabolism [17]: metabolite_detected

SMILES: O=C(Nc1ccncc1)Nc1ccc(-c2nc(N3CCOCC3)nc(N3C4COCC3C(O)C4)n2)cc1 (racemic)
- Drug metabolism [18]: metabolite_detected
- Activity [1]: 33 nM
- Drug uptake [19]: 1.72 mM
- Activity [15]: 0.8 nM
- Activity [11]: 4 nM
- Drug metabolism [20]: metabolite_detected

SMILES: O=C(Nc1ccncc1)Nc1ccc(-c2nc(N3CCOCC3)nc(N3[C@@H]4COC[C@H]3[C@@H](O)C4)n2)cc1
- Activity [1]: 93 nM
- AUC(0-inf) [2]: 283 ng·h/mL
- Drug uptake [3]: metabolite_not_detected
- Retention_time [4]: 13.4 min
- clearance [5]: 123 mL/min/kg
- half-life [6]: 12 min
- Vd [7]: 0.9 L/kg
- Stability [8]: Stable
- Drug metabolism [9]: metabolite_detected
- Drug metabolism [10]: metabolite_detected
- Activity [11]: 9 nM
- Drug metabolism [12]: metabolite_detected
